Results published in article PMC4142138 (European Journal of Drug Metabolism and Pharmacokinetics, 2014).
Values after ≈ are worked out from the molar mass of the structure shown.

Assays:
CXCR2 = settings: read-out: IC50 for CXCL8 binding; ref GSK, data on file; cited from earlier work
[1] = type: in vivo; settings: human, whole blood, po, 50 mg
[2] = In vitro pH solubility profile in Britton–Robinson buffer; type: physicochemical; settings: pH 6, aqueous buffer, thermodynamic from solid
In short: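 Excess solid added to Britton–Robinson buffer at the set pH in a vial, rolled 4 h at ambient temperature. A sample was filtered by centrifugation through a 0.45 μm PVDF membrane. The clear filtrate was assayed by gradient reversed-phase HPLC on C18 (water/acetonitrile, 0.05 % TFA) with UV detection at 220 nm.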

healthy elderly subjects = assay: Safety and tolerability; type: in vivo, human; settings: whole study
In short: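 Healthy elderly (65–80 y) male or non-childbearing female volunteers in a single-centre randomised crossover study; 20 subjects through 4 treatment periods. Each period had omeprazole 20 mg QD for 5 days and a single oral 50 mg test compound dose (fed or fasted), with washout ≥3 days. AEs, vital signs, ECGs, clinical chemistry, haematology, urinalysis and physical examination were summarised by treatment.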

[3] = all treatment periods, 20 subjects

half-life [1]: 7 to 9 h | solubility at 4 h [2]: 3 µg/mL (≈ 6.79 µM)
SMILES: Cc1c(F)cccc1NC(=O)Nc1ccc(Cl)c(S(=O)(=O)[C@H]2CCCNC2)c1O [danirixin, Danirixin]
IC50 (CXCR2): […] | serious AEs (healthy elderly subjects): no serious AEs | subjects reporting AEs during the study (healthy elderly subjects; [3]): 45% | subjects reporting headaches during the study (healthy elderly subjects; [3]): 20%
